Several values for one entry are separate records, joined by “and”; a condition that tells them apart may be missing. Equal values may be shown once.

The values that follow come from ChEMBL document CHEMBL1123085, “Mechanism of the differentiating action of 25-hydroxyvitamin D3 endoperoxides in human myeloid leukemia cells (HL-60)” (1985).

Format in all cases: functional
For test [1], the species on record is Mus musculus. As to the kind of experiment: In vitro bone-reabsorbing activity was examined in fetal mouse calvaria prelabeled with 45 Ca at 120 nM concentration, Ca release. An outline of the steps: (§1)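 Paired half fetal mouse calvaria, split along the midsagittal suture, were precultured 24 h at 37 °C under 5% CO₂ in air in BGJ medium containing 1 mg/mL bovine serum albumin. Halves were then moved to fresh medium with or without derivative for 6 more days. Bones were digested overnight in HCl, and ⁴⁵Ca in the medium and bone was counted. ⁴⁵Ca release % = medium/(medium+bone)×100, reported as treated/control ratio. Student's t test.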

The species entered for test [2] is Mus musculus. The experiment in a line: In vitro bone-reabsorbing activity was examined in fetal mouse calvaria prelabeled with 45 Ca at 12 nM concentration, Ca release. The essentials:
as §1

For test [3], the species on record is Mus musculus. As to the kind of experiment: In vitro bone-resorbing activity was examined in fetal mouse calvaria prelabeled with 45Ca at 1.2 nM concentration. An outline of the steps:
as §1

Test [4] is filed under the species Mus musculus. The experiment in a line: In vitro bone-resorbing activity was examined in fetal mouse calvaria prelabeled with 45Ca at 12 nM concentration. An outline of the steps: as §1
The species named for test [5] is Mus musculus. As to the kind of experiment: In vitro bone-resorbing activity was examined in fetal mouse calvaria prelabeled with 45Ca at 120 nM concentration. An outline of the steps:
as §1

For test [6], the species on record is Mus musculus. The experiment in a line: In vitro bone-reabsorbing activity was examined in fetal mouse calvaria prelabeled with 45 Ca at 1.2 nM concentration, Ca release. An outline of the steps:
as §1

As for `C[C@H](CCCC(C)(C)O)C1CCC2/C(=C/C3OOCC4=C3C[C@@H](O)CC4)CCCC21C` (stereo partly drawn), the values for the T/C in test [1] and in test [2] were 2.43 and 1.61, respectively.
As to `C[C@H](CCCC(C)(C)O)C1CCC2/C(=C/c3occ4c3CC(O)CC4)CCCC21C` (stereo partly drawn), the T/C in test [3] is 1.05 and 0.98; in test [4], 1.63; in test [5], 2.64.
`C=C1CC[C@H](O)C/C1=C/C=C1\CCC[C@]2(C)[C@@H]([C@H](C)CCCC(C)(C)O)CC[C@@H]12` [CALCIFEDIOL ANHYDROUS]: the results for the T/C in test [6], in test [1] and in test [2] were 1, 1.74 and 1.33, respectively.
